Assay results as given in ChEMBL document CHEMBL4118021, “Studies of TAK1-centered polypharmacology with novel covalent TAK1 inhibitors” (Bioorg Med Chem, 2017).
One block for each molecule: values may come before it. Activity calls are given as the source filed them. The calls are words filed in the database; no cut-off is given here.

How the values were obtained:
[1] = Increase in secretion of basic-FGF in IL-1alpha activated RA patient-derived synovial fibroblasts at 0.6 to 3 uM preincubated for 3 hrs followed by IL-1alpha stimulation measured after 18 hrs by sandwich immunoassay; settings: human
Summary of the method: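 Primary human RA synovial fibroblasts (donor RA2159) seeded at 1000 viable cells/well, grown ~24 h at 37 °C/5% CO2, then starved overnight in basal medium and for a further ~4 h in basal medium with 0.1% BSA. Inhibitor or DMSO given 3 h before stimulation. Supernatants from two adjacent wells pooled as one replicate, biological duplicate. Luminex multiplex panels (48 analytes), diluted 1:3. Mock-supernatant background and spiked-ligand cross-reactivity controls included.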

[2] = target: Serine/threonine-protein kinase 36 (Homo sapiens) (UniProt Q9NRP7); assay: Inhibition of human STK36 (1 to 271 residues) expressed in bacterial expression system assessed as enzyme activity at 10 uM by KINOMEScan assay relative to control; design: scale not given: the % may be the effect or the level left
Summary of the method: (§1)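 In vitro ATP-site competition binding assay across a panel of 456 kinases, with compound tested at 1 and 10 μM.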

[3] = target: Vascular endothelial growth factor receptor 1 (Homo sapiens) (UniProt P17948); assay: Inhibition of human FLT1 (781 to 1239 residues) expressed in bacterial expression system assessed as enzyme activity at 10 uM by KINOMEScan assay relative to control; design: scale not given: the % may be the effect or the level left; summary of the method: as §1
[4] = target: Large ribosomal subunit protein bL12m (Homo sapiens) (UniProt P52815); assay: Binding affinity to MRPL12 in human NCI-H358 cells at 1 uM by mass spectrometry based pull down assay; type: cell-based
[5] = target: Deaminated glutathione amidase (Homo sapiens) (UniProt Q86X76); assay: Binding affinity to NIT1 in human NCI-H358 cells at 1 uM by mass spectrometry based pull down assay; type: cell-based
[6] = target: Thioredoxin-related transmembrane protein 1 (Homo sapiens) (UniProt Q9H3N1); assay: Binding affinity to TMX1 in human NCI-H358 cells at 1 uM by mass spectrometry based pull down assay; type: cell-based
[7] = system: NCI-H23; assay: Binding affinity to PTGES3L-AARSD1 in human NCI-H23 cells at 1 uM by mass spectrometry based pull down assay; type: cell-based
[8] = target: Glucose-6-phosphate isomerase (Homo sapiens) (UniProt P06744); assay: Binding affinity to GPI in human NCI-H358 cells at 1 uM by mass spectrometry based pull down assay; type: cell-based
[9] = target: T1, 80S Ribosome (Homo sapiens) (UniProt P08865+P42677+P62753+P15880+P23396+P61247+P62701+P22090+P46782+P62081+P62241+P46781+P46783+P62280+P25398+P62277+P62263+P62841+P62244+P62249+P08708+P62269+P39019+P60866+P63220+P62266+P62847+P62851+P62854+P62979+P62857+P62273+P62861+P39023+P36578+P46777+Q02878+P18124+P62424+P62917+P32969+P27635+P62906+P62913+P30050+P26373+P40429+P50914+P61313+P18621+Q07020+Q02543+P84098+P46778+P35268+P62829+P62750+P83731+P61254+P61353+P46776+P46779+P47914+P62888+P62899+P62910+P49207+P42766+P18077+Q9Y3U8+P83881+P61927+P61513+P63173+P62891+P62945+P05388+P05386); assay: Binding affinity to RPS11 in human NCI-H358 cells at 1 uM by mass spectrometry based pull down assay; type: cell-based
[10] = target: Serine/threonine-protein phosphatase PP1-alpha catalytic subunit (Homo sapiens) (UniProt P62136); assay: Binding affinity to PPP1CA in human NCI-H23 cells at 1 uM by mass spectrometry based pull down assay; type: cell-based
[11] = target: Thioredoxin (Homo sapiens) (UniProt P10599); assay: Binding affinity to TXN in human NCI-H23 cells at 1 uM by mass spectrometry based pull down assay; type: cell-based
[12] = target: Proto-oncogene tyrosine-protein kinase Src (Homo sapiens) (UniProt P12931); assay: Binding affinity to SRC in human NCI-H23 cells at 1 uM by mass spectrometry based pull down assay; type: cell-based
[13] = target: DnaJ homolog subfamily B member 6 (Homo sapiens) (UniProt O75190); assay: Binding affinity to DNAJB6 in human NCI-H23 cells at 1 uM by mass spectrometry based pull down assay; type: cell-based
[14] = target: NAD(P)H dehydrogenase [quinone] 1 (Homo sapiens) (UniProt P15559); assay: Binding affinity to NQO1 in human NCI-H23 cells at 1 uM by mass spectrometry based pull down assay; type: cell-based
[15] = target: Protein phosphatase 1G (Homo sapiens) (UniProt O15355); assay: Binding affinity to PPM1G in human NCI-H358 cells at 1 uM by mass spectrometry based pull down assay; type: cell-based
[16] = target: Cysteine and glycine-rich protein 2 (Homo sapiens) (UniProt Q16527); assay: Binding affinity to CSRP2 in human NCI-H23 cells at 1 uM by mass spectrometry based pull down assay; type: cell-based
[17] = target: Sequestosome-1 (Homo sapiens) (UniProt Q13501); assay: Binding affinity to SQSTM1 in human NCI-H358 cells at 1 uM by mass spectrometry based pull down assay; type: cell-based
[18] = target: DnaJ homolog subfamily A member 2 (Homo sapiens) (UniProt O60884); assay: Binding affinity to DNAJA2 in human NCI-H23 cells at 1 uM by mass spectrometry based pull down assay; type: cell-based
[19] = target: T1, 80S Ribosome (Homo sapiens); assay: Binding affinity to RPL10 in human NCI-H23 cells at 1 uM by mass spectrometry based pull down assay; type: cell-based
[20] = target: Nucleoside diphosphate kinase A/B (Homo sapiens) (UniProt P15531+P22392); assay: Binding affinity to NME1-NME2 in human NCI-H23 cells at 1 uM by mass spectrometry based pull down assay; type: cell-based
[21] = target: Proteasome subunit beta type-6 (Homo sapiens) (UniProt P28072); assay: Binding affinity to PSMB6 in human NCI-H358 cells at 1 uM by mass spectrometry based pull down assay; type: cell-based
[22] = target: Heterogeneous nuclear ribonucleoprotein U (Homo sapiens) (UniProt Q00839); assay: Binding affinity to HNRNPU in human NCI-H358 cells at 1 uM by mass spectrometry based pull down assay; type: cell-based
[23] = target: ATP-dependent 6-phosphofructokinase, liver type (Homo sapiens) (UniProt P17858); assay: Binding affinity to PFKL in human NCI-H358 cells at 1 uM by mass spectrometry based pull down assay; type: cell-based
[24] = target: Proteasome subunit beta type-6 (Homo sapiens) (UniProt P28072); assay: Binding affinity to PSMB6 in human NCI-H23 cells at 1 uM by mass spectrometry based pull down assay; type: cell-based
[25] = target: Src substrate cortactin (Homo sapiens) (UniProt Q14247); assay: Binding affinity to CTTN in human NCI-H23 cells at 1 uM by mass spectrometry based pull down assay; type: cell-based
[26] = target: Protein kinase C iota (Homo sapiens) (UniProt P41743); assay: Inhibition of PKCi in human SKCO1 cells at 1 uM after 4 hrs using biotin labeled DLKLDNVLLDSEGHIK probe by mass-spectrometric analysis relative to control
Sequence of Protein kinase C iota (Homo sapiens) (P41743 whole entry, looked up): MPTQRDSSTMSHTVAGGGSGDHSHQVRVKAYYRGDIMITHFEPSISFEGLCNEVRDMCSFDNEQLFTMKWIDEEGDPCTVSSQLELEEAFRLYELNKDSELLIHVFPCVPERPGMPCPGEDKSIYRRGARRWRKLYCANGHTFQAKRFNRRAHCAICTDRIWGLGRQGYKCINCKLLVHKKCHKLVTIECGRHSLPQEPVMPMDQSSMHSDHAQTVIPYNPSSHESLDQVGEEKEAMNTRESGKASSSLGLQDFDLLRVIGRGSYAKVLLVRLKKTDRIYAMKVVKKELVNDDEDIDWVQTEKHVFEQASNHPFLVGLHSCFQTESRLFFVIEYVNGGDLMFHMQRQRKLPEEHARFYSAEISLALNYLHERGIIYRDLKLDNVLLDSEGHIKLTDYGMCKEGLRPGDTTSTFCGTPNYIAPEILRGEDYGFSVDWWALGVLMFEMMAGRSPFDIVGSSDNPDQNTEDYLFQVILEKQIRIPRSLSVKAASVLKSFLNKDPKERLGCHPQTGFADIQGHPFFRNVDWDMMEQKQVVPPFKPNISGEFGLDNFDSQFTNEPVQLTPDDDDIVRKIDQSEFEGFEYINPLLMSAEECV

Sequence of Proteasome subunit beta type-6 (Homo sapiens) (P28072 whole entry): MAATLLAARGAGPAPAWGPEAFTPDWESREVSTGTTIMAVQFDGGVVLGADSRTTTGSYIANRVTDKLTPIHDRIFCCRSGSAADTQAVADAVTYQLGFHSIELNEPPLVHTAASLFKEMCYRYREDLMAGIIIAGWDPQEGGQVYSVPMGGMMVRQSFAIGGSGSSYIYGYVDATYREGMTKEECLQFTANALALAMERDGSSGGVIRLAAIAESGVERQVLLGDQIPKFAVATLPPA
Sequence of NAD(P)H dehydrogenase [quinone] 1 (Homo sapiens) (P15559 whole entry): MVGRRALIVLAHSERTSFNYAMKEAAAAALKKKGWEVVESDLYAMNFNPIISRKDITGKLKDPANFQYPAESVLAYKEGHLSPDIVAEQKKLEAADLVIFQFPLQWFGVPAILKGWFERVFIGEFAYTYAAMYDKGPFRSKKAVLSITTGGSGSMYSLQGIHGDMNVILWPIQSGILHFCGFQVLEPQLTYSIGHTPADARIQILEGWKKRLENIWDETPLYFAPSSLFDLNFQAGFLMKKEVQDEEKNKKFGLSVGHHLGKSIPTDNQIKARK
Sequence of Vascular endothelial growth factor receptor 1 (Homo sapiens) (P17948 whole entry, the tested form may be a part): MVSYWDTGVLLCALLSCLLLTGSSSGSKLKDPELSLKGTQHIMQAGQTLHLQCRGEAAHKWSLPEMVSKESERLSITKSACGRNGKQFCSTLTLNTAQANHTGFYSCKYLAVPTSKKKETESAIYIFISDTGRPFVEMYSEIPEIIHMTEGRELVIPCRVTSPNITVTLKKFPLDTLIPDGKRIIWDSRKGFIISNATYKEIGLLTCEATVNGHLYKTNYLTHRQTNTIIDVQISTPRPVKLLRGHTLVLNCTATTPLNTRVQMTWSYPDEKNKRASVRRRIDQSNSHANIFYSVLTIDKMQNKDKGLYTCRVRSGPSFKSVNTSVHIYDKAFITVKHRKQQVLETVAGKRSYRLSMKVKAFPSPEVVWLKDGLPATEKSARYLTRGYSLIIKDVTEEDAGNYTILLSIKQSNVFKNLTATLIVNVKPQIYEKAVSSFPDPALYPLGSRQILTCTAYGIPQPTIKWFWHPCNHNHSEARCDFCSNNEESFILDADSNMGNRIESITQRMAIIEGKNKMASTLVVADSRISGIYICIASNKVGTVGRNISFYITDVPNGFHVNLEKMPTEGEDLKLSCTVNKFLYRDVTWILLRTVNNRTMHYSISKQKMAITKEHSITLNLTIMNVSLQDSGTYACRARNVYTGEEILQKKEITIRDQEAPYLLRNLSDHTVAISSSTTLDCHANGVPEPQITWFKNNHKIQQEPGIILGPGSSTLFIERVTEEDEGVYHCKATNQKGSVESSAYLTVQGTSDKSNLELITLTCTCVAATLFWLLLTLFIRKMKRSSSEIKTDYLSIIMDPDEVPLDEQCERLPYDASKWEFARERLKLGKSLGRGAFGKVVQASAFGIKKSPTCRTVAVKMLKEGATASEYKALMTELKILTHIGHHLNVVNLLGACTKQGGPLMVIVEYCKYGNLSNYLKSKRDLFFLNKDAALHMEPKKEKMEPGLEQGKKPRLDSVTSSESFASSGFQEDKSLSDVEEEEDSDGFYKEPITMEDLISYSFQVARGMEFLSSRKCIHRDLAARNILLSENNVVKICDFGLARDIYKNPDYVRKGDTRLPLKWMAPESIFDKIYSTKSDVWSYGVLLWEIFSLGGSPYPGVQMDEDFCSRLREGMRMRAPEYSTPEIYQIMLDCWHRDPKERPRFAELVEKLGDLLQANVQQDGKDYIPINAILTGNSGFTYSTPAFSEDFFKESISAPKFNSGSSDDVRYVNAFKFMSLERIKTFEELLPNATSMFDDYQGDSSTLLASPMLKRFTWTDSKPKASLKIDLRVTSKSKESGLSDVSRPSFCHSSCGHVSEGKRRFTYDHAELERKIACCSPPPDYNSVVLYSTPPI
Sequence of Thioredoxin (Homo sapiens) (P10599 whole entry): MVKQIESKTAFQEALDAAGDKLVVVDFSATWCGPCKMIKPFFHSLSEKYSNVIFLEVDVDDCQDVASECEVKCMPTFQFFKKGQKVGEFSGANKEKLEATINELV
Sequence of Thioredoxin-related transmembrane protein 1 (Homo sapiens) (Q9H3N1 whole entry): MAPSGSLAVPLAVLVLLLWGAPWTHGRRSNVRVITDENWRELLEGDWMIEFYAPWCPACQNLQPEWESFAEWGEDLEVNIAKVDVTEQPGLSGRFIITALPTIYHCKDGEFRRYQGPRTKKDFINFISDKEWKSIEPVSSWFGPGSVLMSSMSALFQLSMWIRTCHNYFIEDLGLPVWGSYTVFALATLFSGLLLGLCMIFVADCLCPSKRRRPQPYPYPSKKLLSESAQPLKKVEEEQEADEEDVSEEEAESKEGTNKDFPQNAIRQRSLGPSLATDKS
Sequence of Src substrate cortactin (Homo sapiens) (Q14247 whole entry): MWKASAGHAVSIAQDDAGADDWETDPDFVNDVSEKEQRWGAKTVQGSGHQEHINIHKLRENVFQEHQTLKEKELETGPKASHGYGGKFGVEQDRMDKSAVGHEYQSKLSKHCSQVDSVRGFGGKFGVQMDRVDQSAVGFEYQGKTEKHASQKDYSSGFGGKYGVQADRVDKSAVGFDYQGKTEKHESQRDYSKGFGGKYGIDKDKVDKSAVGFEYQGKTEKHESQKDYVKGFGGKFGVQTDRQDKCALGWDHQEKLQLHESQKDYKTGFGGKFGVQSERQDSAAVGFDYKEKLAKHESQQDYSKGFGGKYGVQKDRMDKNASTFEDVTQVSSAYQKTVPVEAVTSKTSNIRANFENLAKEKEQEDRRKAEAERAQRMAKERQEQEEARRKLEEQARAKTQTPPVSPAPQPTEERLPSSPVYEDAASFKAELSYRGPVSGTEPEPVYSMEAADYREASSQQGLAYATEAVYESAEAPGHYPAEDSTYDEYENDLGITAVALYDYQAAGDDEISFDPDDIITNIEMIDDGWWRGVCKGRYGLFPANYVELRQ
Sequence of ATP-dependent 6-phosphofructokinase, liver type (Homo sapiens) (P17858 whole entry): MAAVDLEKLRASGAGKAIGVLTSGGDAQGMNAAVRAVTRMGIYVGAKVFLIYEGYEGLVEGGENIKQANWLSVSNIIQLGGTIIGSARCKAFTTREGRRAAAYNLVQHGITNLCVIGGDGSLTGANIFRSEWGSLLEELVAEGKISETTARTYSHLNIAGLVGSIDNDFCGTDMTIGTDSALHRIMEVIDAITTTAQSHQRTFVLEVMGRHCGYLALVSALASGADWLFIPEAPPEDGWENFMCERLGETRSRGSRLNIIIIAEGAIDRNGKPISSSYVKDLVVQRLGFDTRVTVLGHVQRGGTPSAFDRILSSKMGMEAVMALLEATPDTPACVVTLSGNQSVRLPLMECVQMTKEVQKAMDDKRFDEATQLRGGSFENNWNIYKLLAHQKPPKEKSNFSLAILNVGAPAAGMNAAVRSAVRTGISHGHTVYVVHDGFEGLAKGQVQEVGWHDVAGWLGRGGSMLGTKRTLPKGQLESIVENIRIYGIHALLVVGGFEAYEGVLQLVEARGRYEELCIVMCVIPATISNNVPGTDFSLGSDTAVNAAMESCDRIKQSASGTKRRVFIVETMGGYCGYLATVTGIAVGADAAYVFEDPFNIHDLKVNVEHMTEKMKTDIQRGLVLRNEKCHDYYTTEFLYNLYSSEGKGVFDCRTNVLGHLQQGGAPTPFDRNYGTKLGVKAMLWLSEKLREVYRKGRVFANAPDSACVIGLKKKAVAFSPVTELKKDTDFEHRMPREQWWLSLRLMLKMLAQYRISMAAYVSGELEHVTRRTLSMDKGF
Sequence of Heterogeneous nuclear ribonucleoprotein U (Homo sapiens) (Q00839 whole entry): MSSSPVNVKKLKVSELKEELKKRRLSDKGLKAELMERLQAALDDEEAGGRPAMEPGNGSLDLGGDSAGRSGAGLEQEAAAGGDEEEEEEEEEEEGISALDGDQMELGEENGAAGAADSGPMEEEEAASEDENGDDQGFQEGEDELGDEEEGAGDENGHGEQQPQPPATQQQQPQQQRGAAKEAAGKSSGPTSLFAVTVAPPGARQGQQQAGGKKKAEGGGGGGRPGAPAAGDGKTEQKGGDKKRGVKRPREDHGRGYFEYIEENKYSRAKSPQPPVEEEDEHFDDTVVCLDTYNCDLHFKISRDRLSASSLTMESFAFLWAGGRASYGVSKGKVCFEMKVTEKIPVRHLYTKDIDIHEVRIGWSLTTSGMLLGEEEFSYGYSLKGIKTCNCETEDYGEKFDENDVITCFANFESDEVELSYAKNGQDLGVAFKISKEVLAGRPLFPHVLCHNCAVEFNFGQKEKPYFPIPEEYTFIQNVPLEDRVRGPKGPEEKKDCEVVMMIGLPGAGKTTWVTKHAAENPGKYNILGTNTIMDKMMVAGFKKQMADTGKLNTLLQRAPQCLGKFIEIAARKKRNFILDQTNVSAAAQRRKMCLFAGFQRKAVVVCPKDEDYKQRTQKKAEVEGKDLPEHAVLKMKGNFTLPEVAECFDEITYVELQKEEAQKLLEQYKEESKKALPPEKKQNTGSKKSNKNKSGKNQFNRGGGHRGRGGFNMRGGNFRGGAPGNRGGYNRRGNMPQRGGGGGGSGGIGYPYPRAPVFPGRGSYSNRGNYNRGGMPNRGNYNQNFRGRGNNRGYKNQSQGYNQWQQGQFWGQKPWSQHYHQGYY

SMILES: COc1cc(O)c2c(c1)/C=C/C[C@H](O)[C@H](O)C(=O)/C=C\C[C@H](C)OC2=O
Activity [1]: Non-Toxic | Activity [2]: 0.95% | Activity [3]: 0.5%

Activity [4]: Active | Activity [5]: Active | Activity [6]: Active | Activity [8]: Active | Activity [9]: Active | Activity [10]: Active | Activity [11]: Active | Activity [12]: Active | Activity [13]: Active | Activity [14]: Active | Activity [15]: Active | Activity [16]: Active | Activity [17]: Active | Activity [18]: Active | Activity [19]: Active | Activity [20]: Active | Activity [21]: Active | Activity [22]: Active | Activity [23]: Active | Activity [24]: Active | Activity [25]: Active
SMILES: C=CC(=O)Nc1ccccc1Nc1nc(Nc2ccc(N3CCN(CCOCCOCCOCCNC(=O)CCCC[C@@H]4SC[C@@H]5NC(=O)N[C@@H]54)CC3)cc2)ncc1Cl
Activity [7]: Active

SMILES: C=CC(=O)Nc1ccccc1Nc1nc(Nc2ccc(N3CCN(C)CC3)cc2)ncc1Cl
inhibition [26]: -5.7%
